{"source": "paper PMC7680388", "about": "(Cell chemical biology, 2020)", "key": {"[1]": {"test_system": "26S proteasome", "experiment": "Deubiquitylase activity of purified 26S proteasome", "format": "biochemical, human", "details": "KDT-11 10 μM; b-AP15 1 μM; 1 nM purified 26S proteasome, 5 mM ATP; biological triplicate; Fig. 2F"}, "[2]": {"biological_target": "T1, Rpn13 (Homo sapiens, UniProt Q16186)", "T1 sequence (Q16186 whole entry)": "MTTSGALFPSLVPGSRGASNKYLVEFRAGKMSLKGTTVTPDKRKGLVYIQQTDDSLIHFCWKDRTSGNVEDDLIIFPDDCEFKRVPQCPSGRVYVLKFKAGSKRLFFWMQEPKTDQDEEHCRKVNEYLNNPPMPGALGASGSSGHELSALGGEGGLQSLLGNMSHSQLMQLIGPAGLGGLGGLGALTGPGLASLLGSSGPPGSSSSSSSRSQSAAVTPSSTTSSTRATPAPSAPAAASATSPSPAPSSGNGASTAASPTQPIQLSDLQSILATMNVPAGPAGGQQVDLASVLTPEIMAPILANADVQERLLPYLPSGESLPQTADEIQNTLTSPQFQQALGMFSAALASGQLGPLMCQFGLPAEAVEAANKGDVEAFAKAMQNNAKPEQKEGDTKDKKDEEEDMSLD", "details": "two different cancer cell lines, ref Dickson, et al., submitted, cited from earlier work"}, "[3]": {"biological_target": "T1, Rpn13", "details": "ref Anchoori et al., 2013; cited from earlier work"}, "[4]": {"test_system": "cancer (in cellulo and in vivo)", "details": "ref Anchoori et al., 2013; cited from earlier work"}, "[5]": {"test_system": "solid tumors", "details": "ref Huang et al., 2014; cited from earlier work"}, "[6]": {"test_system": "MM.1R cells", "experiment": "Apoptosis flow cytometry", "format": "cell-based, Homo sapiens", "procedure,_shortened": "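MM.1R cells were treated with test compound (10 μM) or vehicle (0.1% DMSO) for 8, 16 and 24 h. Cells were washed twice in cold DPBS and resuspended in cold Annexin V buffer (HEPES, EDTA, CaCl2) with 5 μg/mL Annexin V-510 and 50 μg/mL PI. They were held 15 min at room temperature in the dark, then run by flow cytometry (violet/blue lasers). Annexin V+/PI− cells were scored apoptotic; three biological replicates.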"}}, "note": "Like-named read-outs stand apart in the source and are kept apart here.", "data": [{"smiles": "C=CC(=O)N1C/C(=C\\c2ccc([N+](=O)[O-])cc2)C(=O)/C(=C/c2ccc([N+](=O)[O-])cc2)C1", "note": "[b-AP15]", "values": [{"measurement": "effect on rate of Ub-AMC hydrolysis by 26S proteasome", "setting": "[1]", "value": "greater inhibition"}]}, {"smiles": "Cl.N[C@@H](Cc1ccccc1)C(=O)N1C/C(=C/c2ccc(Cl)c(Cl)c2)C(=O)/C(=C\\c2ccc(Cl)c(Cl)c2)C1", "note": "[RA190]", "values": [{"measurement": "engagement of Rpn13 in cellulo", "setting": "[2]", "value": "Rpn13 is not engaged by this compound in cellulo"}, {"measurement": "engagement of Rpn13 in cellulo", "setting": "[2]; listed as RA-190", "value": "does not engage Rpn13 in cells"}, {"measurement": "engagement of Rpn13 in vitro", "setting": "[3]", "value": "engages Rpn13 selectively in vitro"}, {"measurement": "anti-cancer activity in cellulo and in vivo", "setting": "[4]", "value": "displays interesting anti-cancer activity in cellulo and in vivo"}]}, {"smiles": "CC(C)C[C@H](NC(=O)[C@H](Cc1ccccc1)NC(=O)c1cnccn1)B(O)O", "note": "[Bortezomib]", "values": [{"measurement": "dose-limiting toxicity", "setting": "[5]", "value": "dose-limiting toxicity"}, {"measurement": "efficacy as a single agent in solid tumors", "setting": "[5]", "value": "unsuccessful as a single agent to treat solid tumors"}, {"measurement": "induction of apoptosis and cell death, Annexin V/PI staining", "setting": "[6]; 8, 16 and 24 hours", "value": "induces apoptosis and cell death rapidly"}, {"measurement": "cells both Annexin V- and PI-positive", "setting": "[6]; 16 hours, KDT-11 10 μM (Fig. 4), Bortezomib Supplementary Figure 4", "value": "≈ 85%"}]}]}
